Assay results taken from ChEMBL document CHEMBL1139486, “Novel benzopyridothiadiazepines as potential active antitumor agents” (J Med Chem, 2005).

Tests used:
L1210 [1] = assay: Antiproliferative activity against mouse L1210 cells after 48 hrs relative control; type: functional, cell-based; settings: L1210, 48 h
How it was run: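 L1210 cells grown in RPMI 1640 with 10% fetal calf serum, 2 mM L-glutamine, penicillin/streptomycin and 10 mM HEPES (pH 7.4). Cells were exposed 48 h to graded drug concentrations, then MTT was added for 4 h at 37 °C. Formazan was dissolved in DMSO and OD read at 540 nm. IC50 came from linear regression on the linear part of the dose-response curve, in triplicate.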

DU-145 = assay: Antiproliferative activity against DU145 cells; type: functional, Homo sapiens
P388 = assay: Antiproliferative activity against P388 cells; type: functional, Mus musculus
A549 = assay: Antiproliferative activity against A549 cells; type: functional, Homo sapiens
[2] = Antiproliferative activity against KB3-1 cells; type: functional, Homo sapiens, KB 3-1
[3] = Antiproliferative activity against adriamycin-resistant KB A1 cells; type: functional, Homo sapiens
IGROV-1 = assay: Antiproliferative activity against IGROV1 cells; type: functional, Homo sapiens
L1210 [4] = assay: Cell cycle perturbations in mouse L1210 cells assessed as accumulation in G1 phase after 21 hrs at 1 uM relative to control; type: functional
L1210 [5] = assay: Cell cycle perturbations in mouse L1210 cells assessed as accumulation in S phase after 21 hrs at 1 uM relative to control; type: functional
L1210 [6] = assay: Cell cycle perturbations in mouse L1210 cells assessed as accumulation in G2+M phase after 21 hrs at 1 uM relative to control; type: functional
L1210 [7] = assay: Cell cycle perturbations in mouse L1210 cells assessed as accumulation in 8N phase after 21 hrs at 1 uM relative to control; type: functional
Tubulin = assay: Inhibition of tubulin polymerization; type: protein-complex assay, Homo sapiens
L1210 [8] = assay: Cell cycle perturbations in mouse L1210 cells assessed as accumulation in G1 phase after 21 hrs at 2.5 uM relative to control; type: functional
L1210 [9] = assay: Cell cycle perturbations in mouse L1210 cells assessed as accumulation in S phase after 21 hrs at 2.5 uM relative to control; type: functional
L1210 [10] = assay: Cell cycle perturbations in mouse L1210 cells assessed as accumulation in G2+M phase after 21 hrs at 2.5 uM relative to control; type: functional
L1210 [11] = assay: Cell cycle perturbations in mouse L1210 cells assessed as accumulation in 8N phase after 21 hrs at 2.5 uM relative to control; type: functional
L1210 [12] = assay: Cell cycle perturbations in mouse L1210 cells assessed as accumulation in G1 phase after 21 hrs at 5 uM relative to control; type: functional
How it was run: (§1)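 L1210 cells in RPMI 1640 with 10% fetal calf serum, 2 mM L-glutamine, antibiotics and 10 mM HEPES (pH 7.4) were exposed for 21 h (two doubling times). They were fixed in 70% ethanol and stained 30 min at 20 °C in D-PBS with […] RNAse and […] propidium iodide. 10⁴ cells per sample were analysed by flow cytometry for % G1, S, G2+M and 8N.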

L1210 [13] = assay: Cell cycle perturbations in mouse L1210 cells assessed as accumulation in S phase after 21 hrs at 5 uM relative to control; type: functional; how it was run: as §1
L1210 [14] = assay: Cell cycle perturbations in mouse L1210 cells assessed as accumulation in G2+M phase after 21 hrs at 5 uM relative to control; type: functional; how it was run: as §1
L1210 [15] = assay: Cell cycle perturbations in mouse L1210 cells assessed as accumulation in 8N phase after 21 hrs at 5 uM relative to control; type: functional; how it was run: as §1
L1210 [16] = assay: Cell cycle perturbations in mouse L1210 cells assessed as accumulation in G1 phase after 21 hrs at 0.2 uM relative to control; type: functional
L1210 [17] = assay: Cell cycle perturbations in mouse L1210 cells assessed as accumulation in S phase after 21 hrs at 0.2 uM relative to control; type: functional
L1210 [18] = assay: Cell cycle perturbations in mouse L1210 cells assessed as accumulation in G2+M phase after 21 hrs at 0.2 uM relative to control; type: functional
L1210 [19] = assay: Cell cycle perturbations in mouse L1210 cells assessed as accumulation in 8N phase after 21 hrs at 0.2 uM relative to control; type: functional
L1210 [20] = assay: Cell cycle perturbations in mouse L1210 cells assessed as accumulation in G1 phase after 21 hrs at 2 uM relative to control; type: functional; how it was run: as §1
L1210 [21] = assay: Cell cycle perturbations in mouse L1210 cells assessed as accumulation in S phase after 21 hrs at 2 uM relative to control; type: functional; how it was run: as §1
L1210 [22] = assay: Cell cycle perturbations in mouse L1210 cells assessed as accumulation in G2+M phase after 21 hrs at 2 uM relative to control; type: functional; how it was run: as §1
L1210 [23] = assay: Cell cycle perturbations in mouse L1210 cells assessed as accumulation in 8N phase after 21 hrs at 2 uM relative to control; type: functional; how it was run: as §1

Which IC50 (L1210 [1]) does the source give for COc1ccc(CN2C=CC=C3C2=Nc2ccccc2S(=O)(=O)N3C)cc1 here?
The IC50 was over 10 µM.

Which results are given for COc1ccc(CCN2C=CC=C3C2=Nc2ccccc2S(=O)(=O)N3C)cc1?
IC50 (L1210 [1]): 0.3 µM; Activity (DU-145): 0.55 µM; Activity (P388): 0.33 µM; Activity (A549): 0.45 µM; Activity [2]: 0.24 µM; Activity [3]: 0.3 µM; Activity (IGROV-1): 0.34 µM; Activity (L1210 [4]): 6%; Activity (L1210 [5]): 8%; Activity (L1210 [6]): 32%; Activity (L1210 [7]): 54%; IC50 (Tubulin): 3.8 µM

For COc1ccc(CCCN2C=CC=C3C2=Nc2ccc(Cl)cc2S(=O)(=O)N3C)cc1, which IC50 (L1210 [1]) is on record?
The IC50 was over 10 µM.

With COc1cc(CCN2C=CC=C3C2=Nc2ccccc2S(=O)(=O)N3C)cc(OC)c1OC as the compound, how does the IC50 (L1210 [1]) read?
Its IC50 is over 10 µM.

Which IC50 (L1210 [1]) does the source give for CCN(CC)CCN1c2ccccc2N=C2C(=CC=CN2CCc2ccc(OC)cc2)S1(=O)=O here?
Its IC50 is over 10 µM.

With COc1ccc(CCN2c3cc(Cl)ccc3N(C)S(=O)(=O)c3cccnc32)cc1 as the compound, how does the IC50 (L1210 [1]) read?
The IC50 was over 100 µM.

Which IC50 (L1210 [1]) does the source give for COc1ccc(CN2C=CC=C3C2=Nc2cc(C(F)(F)F)ccc2S(=O)(=O)N3C)cc1 here?
The IC50 was over 10 µM.

With COc1ccc(CCN2C=CC=C3C2=Nc2ccc(Cl)cc2S(=O)(=O)N3C)cc1 as the compound, how does the IC50 (L1210 [1]) read?
The IC50 was 1.3 µM.

And the Activity (L1210 [8])?
The Activity was 4%.

What about the Activity (L1210 [9]) of the same compound?
The Activity was 6%.

And the Activity (L1210 [10])?
Its Activity is 24%.

And the Activity (L1210 [11])?
Its Activity is 66%.

With COc1ccc(CCN2C=CC=C3C2=Nc2cc(OC)ccc2S(=O)(=O)N3C)cc1 as the compound, how does the IC50 (L1210 [1]) read?
The IC50 was over 10 µM.

Which IC50 (L1210 [1]) does the source give for COc1ccc(CCN2c3ccccc3S(=O)(=O)N(C)c3cccnc32)cc1 here?
Its IC50 is over 10 µM.

Which IC50 (L1210 [1]) does the source give for COc1ccc(CCCN2c3ccccc3N(C)S(=O)(=O)c3cccnc32)cc1 here?
The IC50 was over 10 µM.

What does the source list for COc1ccc(CCN2C=CC=C3C2=Nc2cc(C)ccc2S(=O)(=O)N3C)cc1?
IC50 (L1210 [1]): 1.4 µM; Activity (L1210 [12]): 5%; Activity (L1210 [13]): 8%; Activity (L1210 [14]): 19%; Activity (L1210 [15]): 68%

For CN1C2=CC=CN(CCc3ccc(OCc4ccccc4)cc3)C2=Nc2ccccc2S1(=O)=O, which IC50 (L1210 [1]) is on record?
Its IC50 is over 10 µM.

Which IC50 (L1210 [1]) does the source give for COc1cc(CCN2c3ccccc3S(=O)(=O)N(C)c3cccnc32)cc(OC)c1OC here?
Its IC50 is over 10 µM.

For COc1ccc(CCN2c3cc(OC)ccc3N(C)S(=O)(=O)c3cccnc32)cc1, which IC50 (L1210 [1]) is on record?
The IC50 was over 10 µM.

Which IC50 (L1210 [1]) does the source give for COc1ccc(CN2c3cc(C)ccc3N(C)S(=O)(=O)c3cccnc32)cc1 here?
Its IC50 is 6.9 µM.

For COc1ccc(CCN2C=CC=C3C2=Nc2ccccc2N(C)S3(=O)=O)cc1, which IC50 (L1210 [1]) is on record?
The IC50 was 0.11 µM.

And the Activity (DU-145)?
Its Activity is 0.14 µM.

What about the Activity (L1210 [16]) of the same compound?
Its Activity is 5%.

And the Activity (L1210 [17])?
Its Activity is 8%.

And the Activity (L1210 [18])?
Its Activity is 17%.

What about the Activity (L1210 [19]) of the same compound?
Its Activity is 70%.

What about the IC50 (Tubulin) of the same compound?
The IC50 was 2.4 µM.

For COc1ccc(CN2C=CC=C3C2=Nc2ccccc2N(Cc2ccc(OC)cc2)S3(=O)=O)cc1, which IC50 (L1210 [1]) is on record?
The IC50 was over 100 µM.

For COc1ccc(CCN2C=CC=C3C2=Nc2ccccc2N(Cc2ccc(OC)cc2)S3(=O)=O)cc1, which IC50 (L1210 [1]) is on record?
The IC50 was over 100 µM.

With COc1ccc(CN2c3cc(C(F)(F)F)ccc3S(=O)(=O)N(C)c3cccnc32)cc1 as the compound, how does the IC50 (L1210 [1]) read?
The IC50 was over 10 µM.

With COc1ccc(CCN2c3ccccc3N(Cc3ccc(OC)cc3)S(=O)(=O)c3cccnc32)cc1 as the compound, how does the IC50 (L1210 [1]) read?
Its IC50 is over 100 µM.

Which IC50 (L1210 [1]) does the source give for COc1ccc(CN2c3ccccc3N(C)S(=O)(=O)c3cccnc32)cc1 here?
The IC50 was 9.6 µM.

Which IC50 (L1210 [1]) does the source give for CCN(CC)CCN1c2ccccc2N(CCc2ccc(OC)cc2)c2ncccc2S1(=O)=O here?
Its IC50 is over 10 µM.

With COc1ccc(CCCN2C=CC=C3C2=Nc2cc(C(F)(F)F)ccc2S(=O)(=O)N3C)cc1 as the compound, how does the IC50 (L1210 [1]) read?
Its IC50 is over 10 µM.

Which results are given for COc1ccc(CCN2C=CC=C3C2=Nc2cc(Cl)ccc2S(=O)(=O)N3C)cc1?
IC50 (L1210 [1]): 1.3 µM; Activity (L1210 [12]): 7%; Activity (L1210 [13]): 6%; Activity (L1210 [14]): 26%; Activity (L1210 [15]): 61%

Which IC50 (L1210 [1]) does the source give for COc1ccc(CCN2C=CC=C3C2=Nc2cc(Cl)ccc2N(C)S3(=O)=O)cc1 here?
Its IC50 is 0.19 µM.

What about the Activity (L1210 [4]) of the same compound?
The Activity was 8%.

And the Activity (L1210 [5])?
The Activity was 10%.

What about the Activity (L1210 [6]) of the same compound?
The Activity was 19%.

And the Activity (L1210 [7])?
Its Activity is 63%.

Which IC50 (L1210 [1]) does the source give for COc1ccc(CN2c3cc(Cl)ccc3S(=O)(=O)N(C)c3cccnc32)cc1 here?
Its IC50 is over 10 µM.

With COc1ccc(CCCN2C=CC=C3C2=Nc2cc(Cl)ccc2S(=O)(=O)N3C)cc1 as the compound, how does the IC50 (L1210 [1]) read?
The IC50 was over 10 µM.

For COc1ccc(CCN2C=CC=C3C2=Nc2cc(C)ccc2N(C)S3(=O)=O)cc1, which IC50 (L1210 [1]) is on record?
Its IC50 is 0.41 µM.

What about the Activity (L1210 [20]) of the same compound?
The Activity was 2%.

And the Activity (L1210 [21])?
Its Activity is 2%.

And the Activity (L1210 [22])?
The Activity was 12%.

What about the Activity (L1210 [23]) of the same compound?
The Activity was 84%.
